This is an account of results in ChEMBL document CHEMBL4513216, “Probing the Open Global Health Chemical Diversity Library for Multistage-Active Starting Points for Next-Generation Antimalarials” (ACS Infect Dis, 2020).

The nature of the series: Toxicity liver stage against HepG2, at 10uM. It counts as cell-based. More on the design: test concentration 10 uM, cell line HepG2-A16-CD81EGFP. The settings on record: human, HepG2-A16-CD81EGFP cells; read-out: INHIBITION
In outline:
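Uninfected HepG2-A16-CD81EGFP cells, 3 × 10^3 per well, 1536-well, plated on prespotted compound at 10 μM final, parasite-free screening media added to match infected plates; puromycin 10 μM positive, DMSO 0.5% negative; run in parallel with 48 h PbLuc assay at 37 °C, 5% CO2; viability by CellTiter-Glo luminescence, normalized to controls.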
In the case of `Cc1ncoc1C(=O)N1CCCC(C(=O)c2cccc(OC(C)C)c2)C1` (configuration not stated), the cytotoxicity at 10 µM worked out at 8.84%.
The value for `Fc1ccc2[nH]c([C@H]3CCN(C4CCOCC4)C3)nc2c1` was 1.9%; that for `CCNC(=O)NC[C@H]1C[C@@H]2CCN1C[C@@H]2c1cc(-c2cccs2)nn1C` was -5.72%; that for `Cc1n[nH]c2c1C(c1ccc(O)cc1)SCC(=O)N2` (configuration not stated) was 10.6%.
The value for `COc1ccc2c(c1)OC1(CCN(Cc3ccc(C)cc3)CC1)CC2=O` was 7.6%; that for `CN1CCN(C(=O)[C@H]2CC[C@@H]3[C@@H](CCN3Cc3nccs3)O2)CC1` was 5.41%.
As to `O=C(COc1ccc2c(c1)OCO2)NCc1ccco1`, the cytotoxicity at 10 µM came to 3.22%.
The value for `CN(C)CCN(Cc1cccc(F)c1)C(=O)c1ccn(C)c(=O)c1` was -3.92%; that for `CN1CCCC(CNC(=O)N(C)Cc2ccc(Cl)c(F)c2)C1` (configuration not stated) was 1.36%; that for `O=C(CN1CCc2cncnc2C1)NC1CCCCNC1=O` (configuration not stated) was 7.36%.
Turning to `O=C(NCC1(O)CCC1)c1c(O)cc(Cl)cc1Cl`, the cytotoxicity at 10 µM was 0.924%.
The figure for `CC1CCCCN1C(=O)COc1nc(Cc2ccc(F)cc2)no1` (configuration not stated) is 1.43%; for `O=C(Nc1cccnc1)N(Cc1ccccc1)C1CC1` it is 7.78%.
The figure for `COc1ncnc(N)c1CNCc1ccccc1-n1cccn1` is -24.4%; for `O=C(NCC[S+]([O-])c1ccccc1)c1ccc2[nH]c(=O)[nH]c2c1` (configuration not stated) it is 3.18%.
Regarding `CCc1c(C(=O)Nc2ccc(F)c(C(=O)NC)c2)cnn1CC(C)C`, the cytotoxicity at 10 µM stood at 14.7%.
The value for `CN1CCCC(CNC(=O)CN(C)S(=O)(=O)c2cccnc2)C1` (configuration not stated) was 9.45%; that for `Cc1nc(CN2CCN(S(=O)(=O)N3CCOCC3)CC2)oc1C` was 0.373%.
The value for `CN(C)c1ncccc1NC(=O)COC1CCCC1` was 0.189%.
The figure for `CCOc1ccccc1C(N)CC(C)C` (configuration not stated) is -0.857%; for `Cc1cc(CNCC2CNc3ccnn3C2)no1` (configuration not stated) it is -6.06%.
As for `O=C(NCC1(O)CCC1)NC(c1cc(F)ccc1F)C1CC1` (configuration not stated), the cytotoxicity at 10 µM is -4.81%.
Take `CN(CCCNC(=O)C1CCc2cn[nH]c2C1)c1ccc(F)cc1` (configuration not stated): the cytotoxicity at 10 µM is 14.2%.
The figure for `NC(=O)C1CCCN1Cc1nccn1CC(F)(F)F` (configuration not stated) is 12.2%.
As to `COC(C)Cc1nc(-c2cnn3c(C)cc(C)nc23)no1` (configuration not stated), the cytotoxicity at 10 µM is -8.11%.
The value for `CN(CCCNC(=O)NCc1ccncc1)CC(F)(F)F` was 1.85%; that for `Cc1nc(N2CCC(CC(=O)N3CCCC3)CC2)c2cnn(C)c2n1` was 0.866%.
The figure for `CS(=O)(=O)c1ccc(NC(=O)CSc2ccc3c(c2)CCC3)cc1` is 5.73%; for `COCc1nc2n(n1)CCCC2Nc1nc(C)ns1` (configuration not stated) it is -3.32%; for `O=C(CN1CCCC1Cn1cccn1)NC1CCN(C2CC2)CC1` (configuration not stated) it is 5.77%.
The value for `Fc1cccc(C2CCCN2Cc2nnnn2C2CC2)c1` (configuration not stated) was 2.8%.
For the compound `CCOc1ccc(CNCc2ccc(C(=O)NC)cc2)cc1OCC`, the cytotoxicity at 10 µM was -7.06%.
The figure for `c1cc(-c2noc(CN3CCc4c(ncn4C4CC4)C3)n2)cs1` is 4.71%; for `Cc1noc(CS(=O)(=O)CC(=O)NC(C)c2ccccc2)n1` (configuration not stated) it is 9.81%.
The value for `CS(=O)(=O)CCCSCc1cc(F)cc(Br)c1` was 9.05%; that for `Cc1nc(C(C)(C)C)sc1C(=O)NCCn1ccnc1` was -0.586%.
On to `CN(Cc1nnc2n1CCC2)S(=O)(=O)c1cc(Br)ccc1Br`, for which the cytotoxicity at 10 µM was found to be 0.392%.
The figure for `CNC(=O)CC1CCN(C(=O)NCc2coc3ccccc23)CC1` is -11.4%.
The figure for `CNS(=O)(=O)c1ccc(CNC(=O)N(CC(C)C)C(C)C)cc1` is 4.5%; for `CC(C)NC(=O)CNC(C)c1c(F)cccc1Cl` (configuration not stated) it is 7.22%.
The figure for `CC(C(=O)N1CCCCCC1)N1CCN(c2nccs2)CC1` (configuration not stated) is 11.7%.
For the compound `CN(C(=O)CCN1CCCC1=O)c1cc(C#N)c2ccccc2n1`, the cytotoxicity at 10 µM worked out at 3.33%.
The figure for `CN(C)c1cc2c(nn1)CCN(C(=O)c1cc3ccccc3[nH]c1=O)C2` is 3.99%; for `Fc1cc(CNc2nncs2)ccc1Cl` it is -1.74%; for `CC(=O)N1CCCN(C(=O)NCCCN(C)S(C)(=O)=O)CC1` it is -2.44%.
Regarding `CN1CCN(C(CNC(=O)CCn2cccn2)c2cccs2)CC1` (configuration not stated), the cytotoxicity at 10 µM was 24.4%.
Consider `CN(C)C(=O)CN1CCO[C@H]2CN(Cc3ccoc3)C[C@H]21`, for which the cytotoxicity at 10 µM is -108%.
The value for `Cc1nnc([C@@]23CCO[C@@H]2CCN(Cc2ccc4c(c2)OCO4)C3)o1` was -102%; that for `CN(C)C(=O)C1CCC2(CCN(C(=O)Nc3ccc(F)cc3)CC2)O1` (configuration not stated) was -111%; that for `CCN1Cc2c(C(=O)NC(C)C)ncn2-c2ccccc2S1(=O)=O` was -83.9%.
The value for `Cc1noc(C)c1C1CCCN1CCC(=O)N1CCc2ccccc2C1` (configuration not stated) was 2.39%.
The value for `Cc1ccc(CN2CC[C@@H](NC(=O)c3cccnc3)[C@H](O)C2)o1` was 2.52%.
In the case of `O=C(CN1CCCCC1)NCc1cccnc1-n1cnc2ccccc21`, the cytotoxicity at 10 µM was 0.522%.
With `CCCc1cc(C(=O)NC(COC)c2ccnn2C)no1` (configuration not stated), the cytotoxicity at 10 µM is -6.14%.
The value for `CCC[C@H]1CN(Cc2nccn2C)C[C@@H]1NC(=O)C1(COC)CCC1` was -3.7%; that for `CCc1nc2ccccc2n1C(CC)C(=O)N(C)Cc1noc(C)n1` (configuration not stated) was 2.23%.
Regarding `Cc1nc(CNCc2cccc(OC34CCCN(CC3)C4)c2)n[nH]1` (configuration not stated), the cytotoxicity at 10 µM is -3.69%.
The value for `CC(NC(=O)c1cccc(CCC(C)(C)O)c1)c1nnc(N)s1` (configuration not stated) was 1.16%; that for `COc1ccc(Cl)cc1C(C(=O)O)N1CCSCC1` (configuration not stated) was -10.8%; that for `O=S(=O)(NCc1ccccc1)N1CCN(c2ncccn2)CC1` was 4.7%.
With `CCC(CO)(CO)NC(=O)C1CCC(=O)N(CCc2ccccc2)C1` (configuration not stated), the cytotoxicity at 10 µM was -2.78%.
Regarding `O=C(c1ccco1)N1CCC(n2cc(-c3ccsc3)nn2)CC1`, the cytotoxicity at 10 µM worked out at 1.41%.
The figure for `Cc1cc(C)nc(NC2CCCN(CCCc3ccccc3)C2)n1` (configuration not stated) is 2.49%.
The figure for `CCc1nccn1-c1cncc(C2CCCN2Cc2ccc(F)cc2)n1` (configuration not stated) is -1.44%; for `CNC(=O)c1ccc(C(=O)N2CCCC2c2c(C)nn(C)c2C)cn1` (configuration not stated) it is -12.8%; for `NC(=O)C1CN(C(=O)Nc2ccccc2OCC(F)(F)F)CCO1` (configuration not stated) it is -7.75%.
Regarding `Cn1cnc(S(=O)(=O)NCCN2CCCCCC2)c1Cl`, the cytotoxicity at 10 µM is -17.2%.
The figure for `CC(C)c1nc(C2CCCN(C(=O)CCn3cncn3)C2)no1` (configuration not stated) is -21.1%.
The figure for `c1ccc(-c2nc(CN3CCCC3Cn3cncn3)co2)cc1` (configuration not stated) is -1.99%; for `Cc1cc(C)n(CC2CCCCN2CC(=O)NC2CCOCC2)n1` (configuration not stated) it is -9.01%.
On to `CC(C)c1nc(CN2CCCC(Cn3cncn3)C2)cs1` (configuration not stated), for which the cytotoxicity at 10 µM is -12.9%.
On to `Cc1cc(NC(=O)NCc2cccnc2OC(C)C)no1`, for which the cytotoxicity at 10 µM is -11.5%.
The figure for `CCN(Cc1cccc2c1OCO2)C(=O)NCCOC` is 1.45%; for `O=S(=O)(CCCNC1CCc2ncnn2C1)c1ccccc1` (configuration not stated) it is 2.53%.
The value for `CCc1n[nH]c(C2CN(C(=O)c3ccnc(C4CC4)n3)CCO2)n1` (configuration not stated) was 2.4%; that for `CCn1cc(CN2CCCN(C(=O)c3ccc(C)o3)CC2)cn1` was -13.9%.
The figure for `COc1c(C2CCCN2C(=O)c2csc(C(C)C)n2)c(C)nn1C` (configuration not stated) is -8.26%.
In the case of `CCc1nnc2n1CCN(C(=O)COCCc1ccccc1)C2`, the cytotoxicity at 10 µM was -8.28%.
`Cc1nnc2n1CCN(C(C(=O)NC1CC1)c1ccccc1)C2` (configuration not stated): the cytotoxicity at 10 µM is -2.94%.
The figure for `Cc1cc(C2CCCN2C(=O)c2cc3c(s2)CCC3)on1` (configuration not stated) is -13.4%; for `Cc1cc(C(C)NC(=O)N2CCC(n3cncn3)CC2)c(C)s1` (configuration not stated) it is -15.9%.
On to `CCc1nc(CN2CCCN(C(=O)C(C)n3ccnc3)CC2)cs1` (configuration not stated), for which the cytotoxicity at 10 µM is -13.8%.
The figure for `CCc1nc(CN(C)C2CCN(CCc3ccccn3)C2)no1` (configuration not stated) is -0.168%.
In the case of `CC(Cc1c(F)cccc1F)NC(=O)Nc1cnn(CC(N)=O)c1` (configuration not stated), the cytotoxicity at 10 µM is -2.96%.
With `CNC(=O)[C@@H](c1ccccc1)N1CCC[C@H]1C(=O)NC1CCCCC1`, the cytotoxicity at 10 µM was found to be 2.35%.
The figure for `O=C([C@H]1COC[C@H]2CN(C3CCCCC3)C[C@H]21)N1CCOCC1` is -110%; for `Cc1occc1C(=O)N1CCC2(CC1)CC(OCc1ccccn1)CO2` (configuration not stated) it is -71.7%.
The figure for `Cc1ccc(N2CCC3(CC2)CC(OCC(C)C)C3)nn1` is -121%.
For the compound `CCOC1COC2(CCN(CC3CCOCC3)CC2)C1` (configuration not stated), the cytotoxicity at 10 µM was -97.6%.
The figure for `CS(=O)(=O)CC(=O)N1C[C@H]2CCC[C@@]2(COCc2ccncc2)C1` is -101%; for `CC(C)Cc1nc(-c2ccnc(N3CCNCC3)n2)no1` it is 2.04%; for `O=C(NC1CC1)N1CCC2(CC1)C(=O)NCCN2Cc1ccccc1` it is -0.685%.
The figure for `COCCN1CCCn2c(nc(CNC(=O)COC)cc2=O)C1` is -106%.
The figure for `COc1cc(CNCCc2nc(C)cs2)cc2c1OCCO2` is -2.4%; for `COc1nn(C)c2c1CCCN(C(=O)c1cccc(C)n1)C2` it is -97.3%; for `Cc1nc(CN2CC[C@@H]3O[C@@H](C(=O)N4CCOCC4)C[C@@H]32)cs1` it is 2.08%.
For `CCOC1CC2(CCN(C(=O)Cc3ccccn3)CC2)C1`, the cytotoxicity at 10 µM was -90.9%.
